According to ChEMBL document CHEMBL2029236, “Tubulin binding, protein-bound conformation in solution, and antimitotic cellular profiling of noscapine and its derivatives” (J Med Chem, 2012):
The source made the active and inactive calls. The rule behind the calls is not given here.

What was measured:
Bos taurus [1] = species on record: Bos taurus; assay: Binding affinity to calf brain tubulin assessed as increase in fluorescence at 10 uM by fluorometry relative to control
Method in brief: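 Fluorescence emission spectra of 10 μM ligand with and without 10 μM tubulin in 10 mM sodium phosphate, 0.1 mM GTP, pH 7.0, 25 °C. Emission intensity (425 nm maximum) and anisotropy were compared between bound and unbound ligand.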

SNU-398 [2] = assay: Antiproliferative activity against human SNU398 cells; type: functional, cell-based
Method in brief: (§1)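 Cell viability assay in hepatocellular carcinoma cell lines; IC50 values derived from concentration–response data and reported in nM.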

[3] = Antiproliferative activity against human PLC/PRF/5 cells; type: functional, cell-based; method in brief: as §1
SNU-398 [4] = assay: Cell cycle arrest in human SNU398 cells assessed as accumulation at G1 phase at 2 uM after 24 hrs by FACS analysis (reference value: 55.8%); type: functional
SNU-398 [5] = assay: Cell cycle arrest in human SNU398 cells assessed as accumulation at G2 phase at 2 uM after 24 hrs by FACS analysis (reference value: 38.2%); type: functional
SNU-398 [6] = assay: Cell cycle arrest in human SNU398 cells assessed as accumulation at sub-G1 phase at 2 uM after 24 hrs by FACS analysis (reference value: 1.2%); type: functional
[7] = Cell cycle arrest in human PLC/PRF/5 cells assessed as accumulation at G1 phase at 2 uM after 24 hrs by FACS analysis (reference value: 66.8%); type: functional, cell-based
[8] = Cell cycle arrest in human PLC/PRF/5 cells assessed as accumulation at G2 phase at 2 uM after 24 hrs by FACS analysis (reference value: 26.1%); type: functional, cell-based
[9] = Cell cycle arrest in human PLC/PRF/5 cells assessed as accumulation at sub-G1 phase at 2 uM after 24 hrs by FACS analysis (reference value: 1.4%); type: functional, cell-based
SMMC-7721 = assay: Antiproliferative activity against human SMMC7721 after 72 hrs by CellTiter Glo assay; type: functional, cell-based; conditions: SMMC-7721, 72 h; method in brief: as §1
[10] = Antiproliferative activity against human MHCC97H after 72 hrs by CellTiter Glo assay; type: functional; method in brief: as §1
Bel-7402 = assay: Antiproliferative activity against human Bel7402 after 72 hrs by CellTiter Glo assay; type: functional, cell-based; conditions: Bel-7402, 72 h; method in brief: as §1
[11] = Antiproliferative activity against human Hep3B after 72 hrs by CellTiter Glo assay; type: functional, Hep 3B2; method in brief: as §1
HepG2 = assay: Antiproliferative activity against human HepG2 after 72 hrs by CellTiter Glo assay; type: functional, cell-based; conditions: HepG2, 72 h; method in brief: as §1
Huh-7 = assay: Antiproliferative activity against human HuH7 after 72 hrs by CellTiter Glo assay; type: functional, cell-based; conditions: Huh-7, 72 h; method in brief: as §1
[12] = Antiproliferative activity against human JHH2 after 72 hrs by CellTiter Glo assay; type: functional; method in brief: as §1
[13] = Antiproliferative activity against human JHH4 after 72 hrs by CellTiter Glo assay; type: functional; method in brief: as §1
[14] = Antiproliferative activity against human JHH7 after 72 hrs by CellTiter Glo assay; type: functional; method in brief: as §1
[15] = Antiproliferative activity against human PLC/PRF/5 after 72 hrs by CellTiter Glo assay; type: functional; conditions: PLC-PRF-5, 72 h; method in brief: as §1
[16] = Antiproliferative activity against human SNU182 after 72 hrs by CellTiter Glo assay; type: functional, cell-based; conditions: SNU-182, 72 h; method in brief: as §1
SNU-387 = assay: Antiproliferative activity against human SNU387 after 72 hrs by CellTiter Glo assay; type: functional, cell-based; conditions: SNU-387, 72 h; method in brief: as §1
SNU-398 [17] = assay: Antiproliferative activity against human SNU398 after 72 hrs by CellTiter Glo assay; type: functional, cell-based; conditions: SNU-398, 72 h; method in brief: as §1
SNU-423 = assay: Antiproliferative activity against human SNU423 after 72 hrs by CellTiter Glo assay; type: functional, cell-based; conditions: SNU-423, 72 h; method in brief: as §1
SNU-449 = assay: Antiproliferative activity against human SNU449 after 72 hrs by CellTiter Glo assay; type: functional, cell-based; conditions: SNU-449, 72 h; method in brief: as §1
SNU-475 = assay: Antiproliferative activity against human SNU475 after 72 hrs by CellTiter Glo assay; type: functional, cell-based; conditions: SNU-475, 72 h; method in brief: as §1
SNU-398 [18] = assay: Cell cycle arrest in human SNU398 cells assessed as accumulation at G1 phase at 100 nM after 24 hrs by FACS analysis (reference value: 55.8%); type: functional
SNU-398 [19] = assay: Cell cycle arrest in human SNU398 cells assessed as accumulation at G2 phase at 100 nM after 24 hrs by FACS analysis (reference value: 38.2%); type: functional
SNU-398 [20] = assay: Cell cycle arrest in human SNU398 cells assessed as accumulation at sub-G1 phase at 100 nM after 24 hrs by FACS analysis (reference value: 1.2%); type: functional
[21] = Cell cycle arrest in human PLC/PRF/5 cells assessed as accumulation at G1 phase at 100 nM after 24 hrs by FACS analysis (reference value: 66.8%); type: functional, cell-based
[22] = Cell cycle arrest in human PLC/PRF/5 cells assessed as accumulation at G2 phase at 100 nM after 24 hrs by FACS analysis (reference value: 26.1%); type: functional, cell-based
[23] = Cell cycle arrest in human PLC/PRF/5 cells assessed as accumulation at sub-G1 phase at 100 nM after 24 hrs by FACS analysis (reference value: 1.4%); type: functional, cell-based
SNU-398 [24] = assay: Cell cycle arrest in human SNU398 cells assessed as accumulation at G1 phase after 24 hrs by FACS analysis (reference value: 55.8%); type: functional
SNU-398 [25] = assay: Cell cycle arrest in human SNU398 cells assessed as accumulation at G2 phase after 24 hrs by FACS analysis (reference value: 38.2%); type: functional
[26] = Cell cycle arrest in human PLC/PRF/5 cells assessed as accumulation at G1 phase after 24 hrs by FACS analysis (reference value: 66.8%); type: functional, cell-based
[27] = Cell cycle arrest in human PLC/PRF/5 cells assessed as accumulation at G2 phase after 24 hrs by FACS analysis (reference value: 26.1%); type: functional, cell-based
[28] = Cell cycle arrest in human PLC/PRF/5 cells assessed as accumulation at sub-G1 phase after 24 hrs by FACS analysis (reference value: 1.4%); type: functional, cell-based
Bos taurus [29] = species on record: Bos taurus; assay: Binding affinity to calf brain tubulin assessed as binding constant by fluorometry; type: tissue-based
Method in brief: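 Fluorescence titration in 10 mM sodium phosphate, 0.1 mM GTP, pH 7.0, 25 °C. Ligand at 5 μM was titrated with tubulin up to 100 μM. Bound and free ligand were quantified from the change in ligand fluorescence. Binding constant fitted assuming a single site, 1:1 stoichiometry and 0.87 sites per dimer. Average of five experiments.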

Bos taurus [30] = species on record: Bos taurus; assay: Inhibition of calf brain tubulin assembly at 10 uM by fluorometry in presence of podophyllotoxin
Bos taurus [31] = species on record: Bos taurus; assay: Inhibition of calf brain tubulin assembly at 10 uM by fluorometry in presence of vinblastine
Bos taurus [32] = species on record: Bos taurus; assay: Inhibition of calf brain tubulin assembly at 10 uM by fluorometry in presence of isohomohalichondrin
Bos taurus [33] = species on record: Bos taurus; assay: Inhibition of calf brain tubulin assembly at 10 uM by fluorometry in presence of pironetin
Bos taurus [34] = species on record: Bos taurus; assay: Inhibition of calf brain tubulin assembly at 10 uM by fluorometry in presence of gossipol
Bos taurus [35] = species on record: Bos taurus; assay: Inhibition of calf brain tubulin assembly at 10 uM by fluorometry in presence of noscapine
Bos taurus [36] = species on record: Bos taurus; assay: Inhibition of calf brain tubulin assembly at 10 uM by fluorometry in presence of nocodazole
Bos taurus [37] = species on record: Bos taurus; assay: Binding affinity to calf brain tubulin alpha/beta heterodimer assessed as increase in proton signal at […] by STD NMR analysis
Method in brief: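 STD NMR with freshly prepared tubulin α/β heterodimer. Ligand:protein molar ratio 30:1 ([…], […]). Read-out: enhancement of ligand proton signals in STD spectra versus an off-resonance reference spectrum acquired without protein irradiation.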

## COc1ccc2c(c1O)C(=O)O[C@@H]2[C@H]1c2c(cc3c(c2OC)OCO3)CCN1C
Bos taurus [1]
  Activity: inactive
SNU-398 [2]
  IC50: > 2000 nM
[3]
  IC50: > 2000 nM
SNU-398 [4]
  Activity: 33.5%
SNU-398 [5]
  Activity: 47.8%
SNU-398 [6]
  Activity: 15.2%
[7]
  Activity: 62.8%
[8]
  Activity: 23.3%
[9]
  Activity: 8.7%

## C/C(=C\c1csc(C)n1)[C@@H]1C[C@@H]2O[C@]2(C)CCC[C@H](C)[C@H](O)[C@@H](C)C(=O)C(C)(C)[C@@H](O)CC(=O)O1 [PATUPILONE]
SNU-398 [2]
  IC50: 5 nM
[3]
  IC50: 3.8 nM
SMMC-7721
  IC50: 2.3 nM
[10]
  IC50: 6.7 nM
Bel-7402
  IC50: 0.9 nM
[11]
  IC50: > 100 nM
HepG2
  IC50: 44.7 nM
Huh-7
  IC50: 4.5 nM
[12]
  IC50: 61.3 nM
[13]
  IC50: 1.8 nM
[14]
  IC50: 14.8 nM
[15]
  IC50: 12.7 nM
[16]
  IC50: 22.3 nM
SNU-387
  IC50: 20 nM
SNU-398 [17]
  IC50: 2.9 nM
SNU-423
  IC50: 10.3 nM
SNU-449
  IC50: 19.9 nM
SNU-475
  IC50: 11.6 nM
SNU-398 [18]
  Activity: 13.7%
SNU-398 [19]
  Activity: 70.1%
SNU-398 [20]
  Activity: 11.8%
[21]
  Activity: 5.4%
[22]
  Activity: 56.3%
[23]
  Activity: 5.1%

## CC[C@]1(O)C[C@H]2CN(CCc3c([nH]c4ccccc34)[C@@](C(=O)OC)(c3cc4c(cc3OC)N(C=O)[C@H]3[C@@](O)(C(=O)OC)[C@H](OC(C)=O)[C@]5(CC)C=CCN6CC[C@]43[C@@H]65)C2)C1 [VINCRISTINE]
SNU-398 [2]
  IC50: 46.7 nM
[3]
  IC50: 12.7 nM
SMMC-7721
  IC50: 6.5 nM
[10]
  IC50: 21.2 nM
Bel-7402
  IC50: 4.2 nM
[11]
  IC50: > 100 nM
HepG2
  IC50: > 100 nM
Huh-7
  IC50: 20 nM
[12]
  IC50: > 100 nM
[13]
  IC50: 7.2 nM
[14]
  IC50: 28.2 nM
[15]
  IC50: 22.1 nM
[16]
  IC50: 35.9 nM
SNU-387
  IC50: 40.9 nM
SNU-398 [17]
  IC50: < 0.13 nM
SNU-423
  IC50: 18.4 nM
SNU-449
  IC50: > 100 nM
SNU-475
  IC50: 29.3 nM
SNU-398 [24]
  Activity: 17.1%
SNU-398 [25]
  Activity: 64.5%
[26]
  Activity: 12.2%
[27]
  Activity: 68.4%
[28]
  Activity: 11.8%

## COC(=O)Nc1nc2cc(C(=O)c3cccs3)ccc2[nH]1
Bos taurus [29]
  Activity: 4 ×10⁵ /M
Bos taurus [30]
  inhibition: Active
Bos taurus [31]
  inhibition: Active
Bos taurus [32]
  inhibition: Active
Bos taurus [33]
  inhibition: Active
Bos taurus [34]
  inhibition: Active
Bos taurus [35]
  inhibition: Active
Bos taurus [36]
  inhibition: inactive

## COc1ccc2c(c1OC)C(=O)O[C@@H]2[C@H]1c2c(cc3c(c2OC)OCO3)CCN1C [NOSCAPINE]
Bos taurus [1]
  Activity: inactive
Bos taurus [37]
  inhibition: Active
SNU-398 [2]
  IC50: > 2000 nM
[3]
  IC50: > 2000 nM
SMMC-7721
  IC50: > 1000 nM
[10]
  IC50: > 1000 nM
Bel-7402
  IC50: > 1000 nM
[11]
  IC50: > 1000 nM
HepG2
  IC50: > 1000 nM
Huh-7
  IC50: > 1000 nM
[12]
  IC50: > 1000 nM
[13]
  IC50: > 1000 nM
[14]
  IC50: > 1000 nM
[15]
  IC50: > 1000 nM
[16]
  IC50: > 1000 nM
SNU-387
  IC50: > 1000 nM
SNU-398 [17]
  IC50: > 1000 nM
SNU-423
  IC50: > 1000 nM
SNU-449
  IC50: > 1000 nM
SNU-475
  IC50: > 1000 nM
SNU-398 [4]
  Activity: 66%
SNU-398 [5]
  Activity: 30.3%
SNU-398 [6]
  Activity: 1%
[7]
  Activity: 65.5%
[8]
  Activity: 27.1%
[9]
  Activity: 1.5%
